Data published in ChEMBL document CHEMBL1145648, “Antibacterial activity in serum of the 3,5-diamino-piperidine translation inhibitors” (Bioorg Med Chem Lett, 2008).
≈ marks a conversion by molar mass, not a printed value.

What was measured:
Type in all cases: functional
Escherichia coli [1] = test: Inhibition of transcription-translation activity in Escherichia coli
Summary of the method: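 Coupled in vitro transcription–translation using E. coli extracts; IC50 in µM.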

Escherichia coli [2] = test: Antibacterial activity against Escherichia coli ATCC 25922 by microdilution method
Summary of the method: (§1)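 MIC (µg/ml) by broth microdilution in Mueller Hinton medium per NCCLS guidance; E. coli ATCC 25922 and P. aeruginosa ATCC 27853.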

Pseudomonas aeruginosa [3] = test: Antibacterial activity against Pseudomonas aeruginosa ATCC 27853 by microdilution method; summary of the method: as §1
Pseudomonas aeruginosa [4] = test: Antibacterial activity against Pseudomonas aeruginosa by agar dilution method
Summary of the method: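 Agar dilution susceptibility testing on Mueller Hinton agar, performed by Fujisawa Pharmaceuticals; MIC50/80/90 denote concentration inhibiting that percent of isolates.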

Escherichia coli [5] = test: Antibacterial activity against Escherichia coli ATCC 25922 by microdilution method in presence of serum
Summary of the method: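 Broth microdilution in MH medium per NCCLS, run with and without 50% mouse serum; MIC (µg/ml) in serum reported as fold shift relative to serum-free MIC; strains E. coli ATCC 25922 and P. aeruginosa ATCC 27853.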

IC50 (Escherichia coli [1]) [µM]	MIC (Escherichia coli [2]) [µg/mL]	MIC (Pseudomonas aeruginosa [3]) [µg/mL]	MIC50 (Pseudomonas aeruginosa [4]) [µg/mL]	MIC80 (Pseudomonas aeruginosa [4]) [µg/mL]	MIC90 (Pseudomonas aeruginosa [4]) [µg/mL]	SMILES	Fold change (Escherichia coli [5])
1.3	≤ 0.5	2				CCN1CCN(c2cc3c(cc2F)c(=O)c(C(=O)Nc2ccc(Nc4nc(N5C[C@H](N)C[C@H](N)C5)nc(N5C[C@H](N)C[C@H](N)C5)n4)cc2)cn3C2CC2)CC1.Cl	
2.2	≥ 64	≤ 0.5				Cl.N[C@@H]1C[C@H](N)CN(c2cc(Nc3ccc(NC(=O)c4cnc5ccccc5c4O)cc3)cc(N3C[C@H](N)C[C@H](N)C3)n2)C1	
			8 (≈ 15.5 µM)	32 (≈ 61.8 µM)	64 (≈ 124 µM)	CCN1CCN(C(=O)N[C@@H](C(=O)N[C@@H]2C(=O)N3[C@@H]2SC(C)(C)[C@@H]3C(=O)O)c2ccccc2)C(=O)C1=O [PIPERACILLIN]	
4	8	≤ 0.5				Cl.N[C@@H]1C[C@H](N)CN(c2nc(Nc3ccc(NC(=O)c4cccnc4O)c(O)c3)nc(N3C[C@H](N)C[C@H](N)C3)n2)C1	
24	4	1				Cl.N[C@@H]1C[C@H](N)CN(c2nc(Nc3ccc(NC(=O)c4cnc5ccccc5c4O)c(Cl)c3)nc(N3C[C@H](N)C[C@H](N)C3)n2)C1	
11	4	2				Cl.N[C@@H]1C[C@H](N)CN(c2nc(Nc3ccc(NC(=O)c4ccccc4O)c(O)c3)nc(N3C[C@H](N)C[C@H](N)C3)n2)C1	
10	8	4				Cl.N[C@@H]1C[C@H](N)CN(c2nc(Nc3ccc(NC(=O)c4ncccc4O)c(O)c3)nc(N3C[C@H](N)C[C@H](N)C3)n2)C1	
0.8	8	8				Cl.N[C@@H]1C[C@H](N)CN(c2nc(N3C[C@H](N)C[C@H](N)C3)c(Cl)c(Nc3ccc(NC(=O)C4=CN(C5CC5)C5C=C(N6CCNCC6)C(F)=CC5C4=O)cc3)c2Cl)C1 (stereo not given in full)	
			32 (≈ 72 µM)	64 (≈ 144 µM)	64 (≈ 144 µM)	CN(C)[C@@H]1C(O)=C(C(N)=O)C(=O)[C@@]2(O)C(O)=C3C(=O)c4c(O)cccc4[C@@](C)(O)[C@H]3C[C@@H]12 [TETRACYCLINE]	
18	≤ 0.5	8				Cl.N[C@@H]1C[C@H](N)CN(c2cc(Nc3ccc(NC(=O)c4ccc5ccccc5c4O)cc3)nc(N3C[C@H](N)C[C@H](N)C3)n2)C1	
0.9	32	1				CCn1cc(C(=O)Nc2ccc(Nc3nc(N4C[C@H](N)C[C@H](N)C4)nc(N4C[C@H](N)C[C@H](N)C4)n3)cc2)c(=O)c2cnc(N3CCNCC3)nc21.Cl	
2	4	2				CCn1cc(C(=O)Nc2ccc(Nc3nc(N4C[C@H](N)C[C@H](N)C4)nc(N4C[C@H](N)C[C@H](N)C4)n3)cc2)c(=O)c2ccc(C)nc21.Cl	
3	4	≤ 0.5				Cl.N[C@@H]1C[C@H](N)CN(c2nc(Nc3ccc(NC(=O)c4cc(Cl)cnc4O)c(O)c3)nc(N3C[C@H](N)C[C@H](N)C3)n2)C1	2
1	16	8				CC1COc2c(N3CCNCC3)c(F)cc3c(=O)c(C(=O)Nc4ccc(Nc5nc(N6C[C@H](N)C[C@H](N)C6)nc(N6C[C@H](N)C[C@H](N)C6)n5)cc4)cn1c23.Cl (stereo not given in full)	
5	4	1				Cl.N[C@@H]1C[C@H](N)CN(c2nc(Nc3ccc(NC(=O)c4cnc5ccccc5c4O)cc3)nc(N3C[C@H](N)C[C@H](N)C3)n2)C1	
0.4	64	2				Cl.N[C@@H]1C[C@H](N)CN(c2nc(Nc3ccc(NC(=O)c4cn(C5CC5)c5cc(N6CCNCC6)c(F)cc5c4=O)cc3)nc(N3C[C@H](N)C[C@H](N)C3)n2)C1	

IC50 (Escherichia coli [1]) [µM]	MIC (Escherichia coli [2]) [µg/mL]	MIC (Pseudomonas aeruginosa [3]) [µg/mL]	MIC50 (Pseudomonas aeruginosa [4]) [µg/mL]	MIC80 (Pseudomonas aeruginosa [4]) [µg/mL]	MIC90 (Pseudomonas aeruginosa [4]) [µg/mL]	SMILES	Fold change (Escherichia coli [5])
			4	4	8	Cl.N[C@@H]1C[C@H](N)CN(c2nc(Nc3ccc(NC(=O)c4ccc(Cl)cc4)c(O)c3)nc(N3C[C@H](N)C[C@H](N)C3)n2)C1	
12	2	2				Cl.N[C@@H]1C[C@H](N)CN(c2cc(Nc3ccc(NC(=O)c4ccc5ccccc5c4O)cc3)cc(N3C[C@H](N)C[C@H](N)C3)c2)C1	
			> 128	> 128	> 128	O=C(N[C@H](CO)[C@H](O)c1ccc([N+](=O)[O-])cc1)C(Cl)Cl [CHLORAMPHENICOL]	
26	2	1				Cl.N[C@@H]1C[C@H](N)CN(c2cc(Nc3ccc(NC(=O)c4ccc5ccccc5c4O)cc3)cc(N3C[C@H](N)C[C@H](N)C3)n2)C1	
3	1	1				CCn1cc(C(=O)Nc2ccc(Nc3nc(N4C[C@H](N)C[C@H](N)C4)nc(N4C[C@H](N)C[C@H](N)C4)n3)cc2)c(=O)c2cc3c(cc21)OCO3.Cl	
18	1	2				Cl.N[C@@H]1C[C@H](N)CN(c2nc3nc(Nc4ccc(NC(=O)c5ccc6ccccc6c5O)cc4)nc(N4C[C@H](N)C[C@H](N)C4)c3[nH]2)C1	
5	1	1				Cl.N[C@@H]1C[C@H](N)CN(c2nc(Nc3ccc(NC(=O)c4cnc5ccccc5c4O)c(O)c3)nc(N3C[C@H](N)C[C@H](N)C3)n2)C1	
2	≤ 0.5	1				CCn1cc(C(=O)Nc2ccc(Nc3nc(N4C[C@H](N)C[C@H](N)C4)nc(N4C[C@H](N)C[C@H](N)C4)n3)cc2)c(=O)c2cc(F)c(N3CCNCC3)cc21.Cl	
14	2	1				Cl.N[C@@H]1C[C@H](N)CN(c2nc(N3C[C@H](N)C[C@H](N)C3)c(Cl)c(Nc3ccc(NC(=O)c4ccc5ccccc5c4O)cc3)c2Cl)C1	
24	1	≤ 0.5				Cl.N[C@@H]1C[C@H](N)CN(c2nc(Nc3ccc(NC(=O)c4ccc5ccccc5c4O)cc3)nc(N3C[C@H](N)C[C@H](N)C3)n2)C1	
24	1	≤ 0.5				Cl.N[C@@H]1C[C@H](N)CN(c2nc(Nc3ccc(NC(=O)c4ccc5ccccc5c4)cc3)nc(N3C[C@H](N)C[C@H](N)C3)n2)C1	
16	2	≤ 0.5				Cl.N[C@@H]1C[C@H](N)CN(c2cc(Nc3ccc(NC(=O)c4ccc5ccccc5c4O)cc3)nc(N3C[C@H](N)C[C@H](N)C3)c2)C1	
	4	2				Cl.N[C@@H]1C[C@H](N)CN(c2nc(Nc3ccc(NC(=O)c4ccc5cccnc5c4O)cc3)nc(N3C[C@H](N)C[C@H](N)C3)n2)C1	
9	4	1				Cl.N[C@@H]1C[C@H](N)CN(c2nc(Nc3ccc(NC(=O)c4cc(Cl)ccc4O)c(O)c3)nc(N3C[C@H](N)C[C@H](N)C3)n2)C1	
0.4	8	16				Cl.N[C@@H]1C[C@H](N)CN(c2nc(N3C[C@H](N)C[C@H](N)C3)c3[nH]c(Nc4ccc(NC(=O)c5ccc6cccnc6c5O)cc4)nc3n2)C1	
	1	1				Cl.N[C@@H]1C[C@H](N)CN(c2nc(N3C[C@H](N)C[C@H](N)C3)c3[nH]c(Nc4ccc(NC(=O)c5cnc6ccccc6c5O)cc4)nc3n2)C1	

SMILES	IC50 (Escherichia coli [1]) [µM]	MIC (Escherichia coli [2]) [µg/mL]	MIC (Pseudomonas aeruginosa [3]) [µg/mL]	MIC50 (Pseudomonas aeruginosa [4]) [µg/mL]	MIC80 (Pseudomonas aeruginosa [4]) [µg/mL]	MIC90 (Pseudomonas aeruginosa [4]) [µg/mL]	Fold change (Escherichia coli [5])
NCC[C@H](O)C(=O)N[C@@H]1C[C@H](N)[C@@H](O[C@H]2O[C@H](CN)[C@@H](O)[C@H](O)[C@H]2O)[C@H](O)[C@H]1O[C@H]1O[C@H](CO)[C@@H](O)[C@H](N)[C@H]1O [AMIKACIN]				4 (≈ 6.83 µM)	8 (≈ 13.7 µM)	32 (≈ 54.6 µM)	
C[C@@H](O)[C@H]1C(=O)N2C(C(=O)O)=C(SCCNC=N)C[C@H]12 [IMIPENEM ANHYDROUS]				2 (≈ 6.68 µM)	16 (≈ 53.4 µM)	16 (≈ 53.4 µM)	
CCn1cc(C(=O)O)c(=O)c2ccc(C)nc21 [NALIDIXIC ACID]	> 100						
CC(C)(O/N=C(\C(=O)N[C@@H]1C(=O)N2C(C(=O)[O-])=C(C[n+]3ccccc3)CS[C@H]12)c1csc(N)n1)C(=O)O [CEFTAZIDIME]				2 (≈ 3.66 µM)	8 (≈ 14.6 µM)	16 (≈ 29.3 µM)	
